Source: ChEMBL document CHEMBL1122229, “alpha-adrenoreceptor reagents. 1. Synthesis of some 1,4-benzodioxans as selective presynaptic alpha 2-adrenoreceptor antagonists and potential antidepressants” (J Med Chem, 1983)
The source made the active and inactive calls. The rule behind the calls is not given here.

How the values were obtained:
[1] = target: T1, Adrenergic receptor alpha-1 (Rattus norvegicus) (UniProt P15823+P23944+P43140); assay: In vitro postsynaptic agonist potency at alpha-1 adrenergic receptor in rat anococcygeus muscle relative to phenylephrine; IA means inactive.; assay type: functional, tissue-based
How it was run: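 Rat anococcygeus muscle (male Sprague–Dawley rats, 200–250 g) suspended at 0.5 g initial tension in a 50-mL organ bath. […] Standard dose-response curves were run before and after the analogue's curve.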

[2] = test system: Alpha-2 adrenergic receptor (Rattus norvegicus); assay: In vitro presynaptic agonist potency at alpha-2 adrenergic receptor in rat or mouse vas deferens relative to clonidine; Inactive
[3] = target: Adrenergic receptor alpha-2 (Homo sapiens) (UniProt P08913+P18825+P18089); assay: In vitro presynaptic antagonist potency at Alpha-2 adrenergic receptor in rat or mouse vas deferens relative to compound 5 (RX781094); assay type: functional, tissue-based
How it was run: (§1)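 Prostatic half of vas deferens from male Sprague–Dawley rats (200–250 g; Krebs, 30 °C, 95% O2/5% CO2, 0.1 Hz, 3-ms, 40 V) or from mice (magnesium-free Krebs, 100–140 V). Tension 0.5 g; isometric twitch recording. […] The concentration giving 50% reversal of the inhibition was compared with standard 5 in the same tissue.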

[4] = target: T1, Adrenergic receptor alpha-1 (Rattus norvegicus); assay: Ratio of presynaptic antagonist potency to postsynaptic antagonist potency; assay type: functional
[5] = target: T1, Adrenergic receptor alpha-1 (Rattus norvegicus); assay: In vitro postsynaptic antagonist potency at alpha-1 adrenergic receptor in rat anococcygeus relative to compound 5 (RX781094); assay type: functional
[6] = In vitro antagonism at Alpha-2 adrenergic receptor in rat or mouse vas deferens relative to RX781094.; assay type: functional; how it was run: as §1
[7] = target: T2, Adenosine receptor A2b (Rattus norvegicus) (UniProt P29276); assay: In vitro presynaptic agonist potency at Alpha-2 adrenergic receptor in rat or mouse vas deferens relative to clonidine; assay type: functional, tissue-based
T2 sequence (whole entry): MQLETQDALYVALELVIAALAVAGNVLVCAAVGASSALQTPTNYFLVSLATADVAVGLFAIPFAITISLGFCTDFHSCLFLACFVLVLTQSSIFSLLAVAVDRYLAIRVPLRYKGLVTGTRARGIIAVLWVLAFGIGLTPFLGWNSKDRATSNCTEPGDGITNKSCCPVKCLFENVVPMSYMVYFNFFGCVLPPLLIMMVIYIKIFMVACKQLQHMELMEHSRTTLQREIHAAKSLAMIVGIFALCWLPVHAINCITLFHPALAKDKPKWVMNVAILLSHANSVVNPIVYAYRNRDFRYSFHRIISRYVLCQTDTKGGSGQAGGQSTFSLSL
How it was run: (§2)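 Field-stimulated rat or mouse vas deferens under 0.5 g tension, at 0.1 Hz with 3-ms pulses, 30 °C, gassed with 95% O2/5% CO2. Contractions were recorded isometrically. Standard dose-response curves were run before and after each analogue curve. Potency was expressed relative to the standard in the same experiment.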

[8] = target: T1, Adrenergic receptor alpha-1 (Rattus norvegicus); assay: In vitro postsynaptic agonist potency at alpha-1 adrenergic receptor in rat anococcygeus muscle relative to phenylephrine; assay type: functional, tissue-based
[9] = target: T1, Adrenergic receptor alpha-1 (Rattus norvegicus); assay: In vitro postsynaptic antagonist potency at alpha-1 adrenergic receptor in rat anococcygeus relative to compound 5 (RX781094); AG means compound is agonist.; assay type: functional; settings: filed as agonist
[10] = target: T1, Adrenergic receptor alpha-1 (Rattus norvegicus); assay: In vitro postsynaptic antagonist potency at alpha-1 adrenergic receptor in rat anococcygeus.; assay type: functional
[11] = test system: Alpha-1 adrenergic receptor (Rattus norvegicus); assay: In vitro postsynaptic agonist potency at alpha-1 adrenergic receptor in rat anococcygeus.
[12] = target: T2, Adenosine receptor A2b (Rattus norvegicus); assay: In vitro presynaptic antagonist potency at alpha-2 adrenergic receptor in rat or mouse vas deferens; IA means inactive; assay type: functional; how it was run: as §1
[13] = target: T3, Adrenergic receptor alpha-2 (Rattus norvegicus) (UniProt P22086+P19328+P22909); assay: In vitro presynaptic agonist potency at alpha-2 adrenergic receptor in rat or mouse vas deferens relative to clonidine; assay type: functional, tissue-based; how it was run: as §2
[14] = target: T1, Adrenergic receptor alpha-1 (Rattus norvegicus); assay: In vitro postsynaptic antagonist potency at alpha-1 adrenergic receptor in rat anococcygeus. Taken as standard; assay type: functional
[15] = target: T3, Adrenergic receptor alpha-2 (Rattus norvegicus); assay: In vitro presynaptic agonist potency at alpha-2 adrenergic receptor in rat or mouse vas deferens relative to clonidine; IA means inactive; assay type: functional, tissue-based
How it was run: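 Field-stimulated rat or mouse vas deferens (Krebs, 30 °C, 95% O2/5% CO2, 3-ms pulses at 0.1 Hz) with isometric twitch recording. […] Standard dose-response curves were run before and after the analogue's curve.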

[16] = target: T2, Adenosine receptor A2b (Rattus norvegicus); assay: In vitro presynaptic agonist potency at Alpha-2 adrenergic receptor in rat or mouse vas deferens relative to clonidine; IA means inactive; assay type: functional, tissue-based; how it was run: as §2
[17] = target: T4, Adrenergic receptor alpha-2 (Rattus norvegicus, UniProt P22086+P19328+P22909); assay: Alpha-2 adrenergic receptor pA2 value against clonidine in vitro experiment in rat vas deferens; assay type: tissue-based
T4 sequence (P22086 whole entry): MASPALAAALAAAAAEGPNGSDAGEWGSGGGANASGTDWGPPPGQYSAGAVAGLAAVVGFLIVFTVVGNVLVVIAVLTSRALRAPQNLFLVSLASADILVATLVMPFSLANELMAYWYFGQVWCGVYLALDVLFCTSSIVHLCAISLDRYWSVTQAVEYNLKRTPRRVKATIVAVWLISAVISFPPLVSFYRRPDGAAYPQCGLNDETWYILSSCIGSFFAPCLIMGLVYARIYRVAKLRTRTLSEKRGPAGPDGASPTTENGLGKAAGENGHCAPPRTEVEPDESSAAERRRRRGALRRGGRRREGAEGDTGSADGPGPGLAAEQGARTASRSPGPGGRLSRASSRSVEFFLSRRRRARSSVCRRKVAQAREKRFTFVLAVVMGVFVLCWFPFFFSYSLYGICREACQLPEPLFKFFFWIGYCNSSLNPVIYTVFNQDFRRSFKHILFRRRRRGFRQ
T4 sequence (P19328 whole entry): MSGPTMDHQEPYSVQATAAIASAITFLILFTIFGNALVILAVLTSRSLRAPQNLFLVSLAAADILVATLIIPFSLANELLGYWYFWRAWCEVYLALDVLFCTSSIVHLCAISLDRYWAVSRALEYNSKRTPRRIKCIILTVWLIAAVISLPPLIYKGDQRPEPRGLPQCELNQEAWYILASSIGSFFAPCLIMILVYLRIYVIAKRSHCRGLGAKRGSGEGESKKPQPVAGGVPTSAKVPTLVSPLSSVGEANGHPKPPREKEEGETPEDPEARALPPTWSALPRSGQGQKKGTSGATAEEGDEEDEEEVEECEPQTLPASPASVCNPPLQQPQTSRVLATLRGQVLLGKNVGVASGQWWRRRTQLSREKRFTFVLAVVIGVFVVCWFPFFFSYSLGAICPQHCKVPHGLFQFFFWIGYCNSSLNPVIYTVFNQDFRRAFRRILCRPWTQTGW
T4 sequence (P22909 whole entry): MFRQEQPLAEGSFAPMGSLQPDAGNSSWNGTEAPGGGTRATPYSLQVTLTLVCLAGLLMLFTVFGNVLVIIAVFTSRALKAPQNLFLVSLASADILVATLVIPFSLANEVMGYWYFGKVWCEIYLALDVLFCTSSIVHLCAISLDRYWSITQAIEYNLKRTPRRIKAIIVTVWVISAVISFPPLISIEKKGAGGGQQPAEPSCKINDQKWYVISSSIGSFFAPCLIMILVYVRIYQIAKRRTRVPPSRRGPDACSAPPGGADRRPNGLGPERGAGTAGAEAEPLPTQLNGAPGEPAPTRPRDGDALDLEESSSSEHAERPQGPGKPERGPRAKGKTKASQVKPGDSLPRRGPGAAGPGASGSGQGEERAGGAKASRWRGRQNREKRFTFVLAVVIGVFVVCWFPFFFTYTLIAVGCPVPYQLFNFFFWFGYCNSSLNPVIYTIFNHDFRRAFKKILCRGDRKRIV
How it was run: (§3)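 pA2 was obtained by Arunlakshana–Schild analysis at postsynaptic α1 (anococcygeus) or presynaptic α2 (vas deferens) sites. Values are mean ± SEM of at least six experiments.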

[18] = target: T3, Adrenergic receptor alpha-2 (Rattus norvegicus); assay: In vitro presynaptic antagonist potency at alpha-2 adrenergic receptor in rat or mouse vas deferens relative to compound 5 (RX781094); assay type: functional, tissue-based
How it was run: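 Prostatic halves of rat vas deferens (male Sprague–Dawley rats, 200–250 g; Krebs, 30 °C, 95% O2/5% CO2; 3-ms, 40 V, 0.1 Hz field pulses) or mouse vas deferens (Mg-free Krebs, 30 °C; 3-ms pulses, 0.1 Hz, 100–140 V) were used, with isometric twitch recording. […] The concentration giving 50% reversal was compared with the RX781094 standard in the same tissue.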

[19] = Ratio of pA2 value against alpha2 to alpha-1 adrenoceptor
How it was run: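 α2/α1 selectivity was taken as the antilog of the difference between the pA2 values at α2- and α1-adrenoreceptors.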

[20] = target: T5, Adrenergic receptor alpha-1 (Rattus norvegicus, UniProt P15823+P23944+P43140); assay: Alpha-1 adrenergic receptor pA2 value against norepinephrine in vitro experiment in rat anococcygeus.; how it was run: as §3
T5 sequence (P15823 whole entry): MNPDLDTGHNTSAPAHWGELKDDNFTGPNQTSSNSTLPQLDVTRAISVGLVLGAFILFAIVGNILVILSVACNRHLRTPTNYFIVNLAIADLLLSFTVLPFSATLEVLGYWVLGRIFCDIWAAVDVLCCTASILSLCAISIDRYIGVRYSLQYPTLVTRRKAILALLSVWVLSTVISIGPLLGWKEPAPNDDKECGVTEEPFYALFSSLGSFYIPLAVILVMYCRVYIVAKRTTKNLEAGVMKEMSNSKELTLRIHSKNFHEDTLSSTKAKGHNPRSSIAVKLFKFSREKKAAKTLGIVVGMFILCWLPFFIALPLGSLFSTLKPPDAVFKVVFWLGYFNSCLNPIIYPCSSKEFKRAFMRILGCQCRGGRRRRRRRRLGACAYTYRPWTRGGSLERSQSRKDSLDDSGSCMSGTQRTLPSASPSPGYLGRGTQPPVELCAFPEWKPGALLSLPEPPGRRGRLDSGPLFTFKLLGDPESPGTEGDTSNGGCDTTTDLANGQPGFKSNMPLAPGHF
T5 sequence (P23944 whole entry): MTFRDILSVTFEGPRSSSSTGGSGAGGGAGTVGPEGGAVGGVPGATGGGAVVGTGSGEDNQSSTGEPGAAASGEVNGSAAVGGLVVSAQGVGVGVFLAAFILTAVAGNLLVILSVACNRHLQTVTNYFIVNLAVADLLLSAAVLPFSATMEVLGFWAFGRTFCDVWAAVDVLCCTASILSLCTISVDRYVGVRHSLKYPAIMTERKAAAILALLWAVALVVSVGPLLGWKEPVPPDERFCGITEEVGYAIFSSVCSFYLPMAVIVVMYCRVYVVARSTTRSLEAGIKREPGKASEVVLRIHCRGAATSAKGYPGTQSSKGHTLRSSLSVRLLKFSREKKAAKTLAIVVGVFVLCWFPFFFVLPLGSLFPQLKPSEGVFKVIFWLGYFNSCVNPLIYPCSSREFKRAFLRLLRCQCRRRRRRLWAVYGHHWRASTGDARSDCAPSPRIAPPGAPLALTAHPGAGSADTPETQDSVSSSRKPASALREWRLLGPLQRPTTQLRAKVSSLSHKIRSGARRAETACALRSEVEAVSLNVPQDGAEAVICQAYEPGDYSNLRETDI
T5 sequence (P43140 whole entry): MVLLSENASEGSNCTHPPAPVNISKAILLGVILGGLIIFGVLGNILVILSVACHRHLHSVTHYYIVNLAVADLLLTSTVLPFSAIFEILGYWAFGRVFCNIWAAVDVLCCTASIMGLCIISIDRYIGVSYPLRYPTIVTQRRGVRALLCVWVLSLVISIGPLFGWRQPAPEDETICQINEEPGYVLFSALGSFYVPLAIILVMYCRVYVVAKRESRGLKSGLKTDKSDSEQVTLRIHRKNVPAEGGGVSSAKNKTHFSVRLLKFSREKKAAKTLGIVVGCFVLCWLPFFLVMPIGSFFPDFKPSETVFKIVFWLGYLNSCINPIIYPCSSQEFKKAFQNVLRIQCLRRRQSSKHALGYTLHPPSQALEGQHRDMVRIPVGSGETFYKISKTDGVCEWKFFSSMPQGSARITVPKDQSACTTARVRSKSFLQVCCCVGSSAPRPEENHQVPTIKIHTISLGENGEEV

[21] = target: T5, Adrenergic receptor alpha-1; assay: alpha-1 adrenergic receptor pA2 value against norepinephrine in vitro experiment in rat anococcygeus
[22] = Selectivity ratio of presynaptic antagonist potency to postsynaptic antagonist potency; assay type: functional
How it was run: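 Selectivity ratio is the antilog of the difference between pA2 values at presynaptic α2- and postsynaptic α1-adrenoreceptors. pA2 values were derived by the Arunlakshana–Schild method, each a mean ± SEM of at least six experiments.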

COc1cc2c(cc1OC)OC(C1=NCCN1)CO2 (stereo unspecified)
Agonist potency [1]: inactive | Agonist potency [2]: inactive | Antagonist potency [3]: 0.015 | Selectivity [4]: 0.3 | Antagonist potency [5]: 0.05

Cc1cccc2c1OCC(C1=NCCN1)O2 (stereo unspecified)
Antagonist potency [6]: 0.13 | Agonist potency [7]: 0.1 | Agonist potency [8]: 1 | Antagonist potency [9]: Agonist

Oc1cc2c(cc1O)OC(C1=NCCN1)CO2 (stereo unspecified)
Antagonist potency [10]: > 6 | Agonist potency [11]: 0.018 | Antagonist potency [12]: inactive | Agonist potency [13]: 0.0006

c1ccc2c(c1)OCC(C1=NCCN1)O2 (stereo unspecified)
Agonist potency [1]: inactive | Antagonist potency [14]: 1 | Agonist potency [15]: inactive

CC(C)c1cccc2c1OCC(C1=NCCN1)O2 (stereo unspecified)
Agonist potency [13]: 0.1 | Antagonist potency [5]: 1 | Antagonist potency [16]: inactive | Agonist potency [8]: 0.5

Cc1ccc2c(c1)OCC(C1=NCCN1)O2 (stereo unspecified)
Agonist potency [1]: inactive | pA2 [17]: 7.56 | Agonist potency [15]: inactive | Selectivity [4]: 0.21 | Antagonist potency [18]: 0.08 | Antagonist potency [5]: 0.4 | Selectivity [19]: 30 | pA2 [20]: 6.17

CCn1ccnc1CC1COc2ccccc2O1 (stereo unspecified) [IMILOXAN]
Agonist potency [1]: inactive | pA2 [17]: 6.98 | Agonist potency [15]: inactive | Antagonist potency [18]: 0.02 | Antagonist potency [5]: 0.036 | Selectivity [19]: 135 | pA2 [21]: 4.85 | Selectivity [22]: 0.53
